The source of these data is ChEMBL document CHEMBL1157573, “BRAF inhibitors based on an imidazo[4,5]pyridin-2-one scaffold and a meta substituted middle ring” (J Med Chem, 2010).

Where only a bound is given, the exact number is not on record here.

Assay [1] concerns the target T1, Serine/threonine-protein kinase B-raf (Homo sapiens, UniProt P15056, V600E). The assay is described as follows: Inhibition of BRAF V600E mutant-mediated ERK phosphorylation in human WM266.4 cells. The assay is classed as cell-based.
Assay [2] deals with T1, Serine/threonine-protein kinase B-raf. The assay is described as follows: Inhibition of human BRAF V600E mutant expressed in Sf9 cells.
Assay [3] is described as follows: Antiproliferative activity against human WM266.4 cells after 6 days by SRB assay. It counts as functional. Particulars: WM 266-4, 144 h. The method in brief: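 SRB cell proliferation assay on WM266.4 melanoma cells, which carry mutant BRAF. Growth inhibition is reported as GI50.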

T1 sequence (P15056 2-766 V600E limits assumed): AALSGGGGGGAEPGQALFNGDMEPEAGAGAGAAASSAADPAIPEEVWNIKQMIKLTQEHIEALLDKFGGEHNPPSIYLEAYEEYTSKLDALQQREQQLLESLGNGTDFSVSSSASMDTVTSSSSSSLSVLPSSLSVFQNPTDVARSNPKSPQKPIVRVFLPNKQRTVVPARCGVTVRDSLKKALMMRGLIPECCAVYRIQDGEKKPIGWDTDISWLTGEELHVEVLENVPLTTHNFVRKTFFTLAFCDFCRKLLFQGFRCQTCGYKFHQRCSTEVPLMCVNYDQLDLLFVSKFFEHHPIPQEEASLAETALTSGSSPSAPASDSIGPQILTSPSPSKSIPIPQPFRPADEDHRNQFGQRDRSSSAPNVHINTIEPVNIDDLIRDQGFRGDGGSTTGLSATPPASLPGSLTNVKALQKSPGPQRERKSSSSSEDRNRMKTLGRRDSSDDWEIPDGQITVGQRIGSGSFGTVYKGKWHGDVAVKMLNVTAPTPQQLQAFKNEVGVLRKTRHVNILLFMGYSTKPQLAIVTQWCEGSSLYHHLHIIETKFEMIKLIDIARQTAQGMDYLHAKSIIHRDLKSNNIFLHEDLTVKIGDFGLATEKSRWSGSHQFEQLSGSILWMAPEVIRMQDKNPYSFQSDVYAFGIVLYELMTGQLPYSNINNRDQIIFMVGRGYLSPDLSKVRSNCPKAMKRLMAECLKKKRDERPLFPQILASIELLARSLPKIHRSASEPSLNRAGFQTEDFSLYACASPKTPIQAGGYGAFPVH

As for `O=C(Nc1cccc(Oc2ccnc3[nH]c(=O)[nH]c23)c1)c1ccccc1`, the IC50 in assay [1] was greater than 100 µM; in assay [2], 25.2 µM. In addition, the GI50 in assay [3] turned out to be 1.54 µM.

Turning to `O=C(Nc1cccc(Oc2ccnc3[nH]c(=O)[nH]c23)c1)c1ccc(Cl)c(C(F)(F)F)c1`, the IC50 came out at 28 µM in assay [1] and 0.124 µM in assay [2]. In addition, in assay [3], growth was halved (GI50) at 13.4 µM. On the same counts, the results for `O=C(Nc1cccc(Oc2ccnc3[nH]c(=O)[nH]c23)c1)c1cccc(N2CCCCC2)c1` are 15.4 µM, 0.047 µM and 9.6 µM. On the same counts, the results for `Cc1ccc(NC(=O)c2cccc(OC(F)(F)F)c2)cc1Oc1ccnc2[nH]c(=O)[nH]c12` are greater than 100 µM, greater than 10 µM and 38 µM. Turning to `O=C(Cc1ccccc1)Nc1cccc(Oc2ccnc3[nH]c(=O)[nH]c23)c1`, the IC50 in assay [1] was greater than 100 µM; in assay [2], 87 µM. Take `COc1ccc(NC(=O)c2cccc(OC(F)(F)F)c2)cc1Oc1ccnc2[nH]c(=O)[nH]c12`: the IC50 in assay [1] was greater than 100 µM; in assay [2], 0.34 µM. On to `O=C(Nc1cccc(Oc2ccnc3[nH]c(=O)[nH]c23)c1)c1cccc(-n2ccnc2)c1`, for which the IC50 in assay [1] was greater than 100 µM; in assay [2] it was greater than 10 µM. Besides, the GI50 in assay [3] was found to be 6.2 µM.

Take `CC(C)(C)c1cccc(C(=O)Nc2cccc(Oc3ccnc4[nH]c(=O)[nH]c34)c2)c1`: the figures for the IC50 in assay [1] and in assay [2] were 3.5 µM and 0.017 µM, respectively. In assay [3], the GI50 worked out at 1.83 µM.

In the case of `O=C(Nc1ccc(Oc2ccnc3[nH]c(=O)[nH]c23)cc1)c1cc(F)cc(N2CCOCC2)c1`, the IC50 in assay [2] is greater than 100 µM.

As for `Cc1ccc(-n2nc(C(C)(C)C)cc2NC(=O)c2cccc(Oc3ccnc4[nH]c(=O)[nH]c34)c2)cc1`, the IC50 came out at 2.05 µM in assay [1] and 0.59 µM in assay [2]. On the same counts, the results for `Cc1c(NC(=O)c2cccc(OC(F)(F)F)c2)cccc1Oc1ccnc2[nH]c(=O)[nH]c12` are greater than 100 µM and greater than 10 µM.

As for `COc1cc(NC(=O)c2cccc(OC(F)(F)F)c2)cc(Oc2ccnc3[nH]c(=O)[nH]c23)c1`, the IC50 in assay [1] stood at 16.6 µM; in assay [2], 0.064 µM. For the compound `O=C(Nc1ccc(Oc2ccnc3[nH]c(=O)[nH]c23)cc1)c1ccc(Br)cc1`, the IC50 in assay [2] came out at 14 µM. For `CC(C)(C)c1cc(C(=O)Nc2cccc(Oc3ccnc4[nH]c(=O)[nH]c34)c2)n(Cc2ccccc2)n1`, the IC50 in assay [1] and in assay [2] was greater than 100 µM throughout.

As for `CCC(C)(C)c1cccc(C(=O)Nc2cccc(Oc3ccnc4[nH]c(=O)[nH]c34)c2)c1`, the IC50 in assay [1] was 3.1 µM; in assay [2] it was 0.04 µM. Compound `O=c1[nH]c2nccc(Oc3ccc(NS(=O)(=O)c4cccc(C(F)(F)F)c4)cc3)c2[nH]1` yielded a half-maximal inhibitory concentration (IC50) in assay [2] greater than 100 µM. `O=c1[nH]c2nccc(Oc3ccc(NS(=O)(=O)c4ccc(Cl)c(C(F)(F)F)c4)cc3)c2[nH]1`: in assay [2], the IC50 is greater than 100 µM.

Take `Cc1cc(C(=O)Nc2cccc(Oc3ccnc4[nH]c(=O)[nH]c34)c2)n(C)n1`: the results for the IC50 in assay [1] and in assay [2] were 79 µM and greater than 100 µM, respectively. For the compound `CN(C)c1cccc(C(=O)Nc2cccc(Oc3ccnc4[nH]c(=O)[nH]c34)c2)c1`, the IC50 in assay [1] is 42 µM; in assay [2] it was greater than 100 µM. On the same counts, the results for `CC(C)(C)c1cc(NC(=O)Nc2cccc(Oc3ccnc4[nH]c(=O)[nH]c34)c2)n(-c2ccc(F)cc2)n1` are 1.96 µM and 0.123 µM. In assay [2], `O=C(Nc1ccc(Oc2ccnc3[nH]c(=O)[nH]c23)cc1)c1ccc(Cl)c(C(F)(F)F)c1` yielded an IC50 of 15.9 µM.

With `Cc1ccc(Oc2ccnc3[nH]c(=O)[nH]c23)cc1NC(=O)c1cccc(OC(F)(F)F)c1`, the IC50 in assay [1] was greater than 100 µM; in assay [2], greater than 10 µM.

For the compound `O=c1[nH]c2nccc(Oc3ccc(NS(=O)(=O)c4ccccc4)cc3)c2[nH]1`, the IC50 in assay [2] worked out at 0.85 µM. Take `O=C(Nc1cccc(Oc2ccnc3[nH]c(=O)[nH]c23)c1)c1ccc(C(F)(F)F)cc1`: the values for the IC50 in assay [1] and in assay [2] were greater than 100 µM and 0.73 µM, respectively. Turning to `O=C(Nc1ccc(Oc2ccnc3[nH]c(=O)[nH]c23)cc1)Nc1ccc(Cl)c(C(F)(F)F)c1`, half-maximal inhibition in assay [2] (IC50) required 0.023 µM.
